A short description of assay [1]: Her2 expression decrease, cell viability multiplex – SKBR3 breast tumor cells, AlphaScreen, ATP viability, primary screen (AID 461).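 For Her2 level: lower value means less Her2 protein in the cells.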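 For viability: percent of carrier control wells set as 100% viability.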 Conditions: SKBR3 Her2 protein level, 18-24 h, measured here: SKBR3 viability, ATP luminescence, at 10 µM. (In Alpha technology, singlet oxygen from a donor bead excites a nearby acceptor bead.)
Assay [2] deals with Receptor tyrosine-protein kinase erbB-2 (Homo sapiens) (UniProt P04626). Described as above. To be noted: 18-24 h, at 10 µM, stronger effect = lower value.
Chain of Receptor tyrosine-protein kinase erbB-2 (Homo sapiens) (P04626 whole entry, looked up): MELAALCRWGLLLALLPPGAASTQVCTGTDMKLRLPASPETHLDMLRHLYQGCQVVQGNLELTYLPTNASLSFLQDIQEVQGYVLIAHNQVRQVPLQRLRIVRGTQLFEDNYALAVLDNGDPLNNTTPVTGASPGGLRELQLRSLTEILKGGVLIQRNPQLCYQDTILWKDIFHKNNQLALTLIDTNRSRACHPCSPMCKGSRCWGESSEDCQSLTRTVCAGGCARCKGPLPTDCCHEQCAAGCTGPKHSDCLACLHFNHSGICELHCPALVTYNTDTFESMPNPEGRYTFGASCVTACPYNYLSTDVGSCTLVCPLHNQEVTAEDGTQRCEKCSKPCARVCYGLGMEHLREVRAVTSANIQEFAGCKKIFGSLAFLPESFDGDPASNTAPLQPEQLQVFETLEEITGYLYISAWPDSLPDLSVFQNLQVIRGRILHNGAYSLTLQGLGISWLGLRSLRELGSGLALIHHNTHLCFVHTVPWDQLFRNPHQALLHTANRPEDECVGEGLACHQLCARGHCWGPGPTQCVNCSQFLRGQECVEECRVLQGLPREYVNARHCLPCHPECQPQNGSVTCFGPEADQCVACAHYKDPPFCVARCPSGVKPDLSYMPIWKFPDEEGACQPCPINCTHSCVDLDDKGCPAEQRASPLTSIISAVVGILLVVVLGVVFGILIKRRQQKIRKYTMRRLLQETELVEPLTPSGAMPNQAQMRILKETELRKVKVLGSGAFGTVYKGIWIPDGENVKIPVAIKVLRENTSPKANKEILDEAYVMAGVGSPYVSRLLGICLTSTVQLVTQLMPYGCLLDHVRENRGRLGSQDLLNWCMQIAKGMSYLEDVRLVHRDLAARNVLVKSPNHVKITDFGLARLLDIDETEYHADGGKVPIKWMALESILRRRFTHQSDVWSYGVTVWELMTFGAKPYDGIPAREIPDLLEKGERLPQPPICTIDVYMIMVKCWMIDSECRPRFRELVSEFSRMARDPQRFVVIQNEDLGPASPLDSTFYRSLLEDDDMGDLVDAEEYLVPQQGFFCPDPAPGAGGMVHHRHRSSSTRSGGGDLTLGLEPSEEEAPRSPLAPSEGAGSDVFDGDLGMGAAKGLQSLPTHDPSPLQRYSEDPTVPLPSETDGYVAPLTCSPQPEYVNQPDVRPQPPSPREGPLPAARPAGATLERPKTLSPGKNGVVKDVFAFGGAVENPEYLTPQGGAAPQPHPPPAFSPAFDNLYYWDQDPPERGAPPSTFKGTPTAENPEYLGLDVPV
Assay [3] can be described thus: reduced viability of SK-BR-3 breast cancer cells – cell-based, 24 h, human, pilot screen (AID 572;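 active = viability at or below 10% of carrier control in both of two separate runs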;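 note: compound exposure lasted between 18 and 24 h rather than exactly 24 h; 100% = carrier-treated control wells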). To be noted: SK-BR-3 viability, CellTiter-Glo luminescence, at 10 µM, stronger effect = lower value. (In general: In ATP-based viability assays light output follows the ATP content of the culture.)
A short description of assay [4]: HUVEC growth inhibition – cell-based, human, primary screen (AID 575;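 active = viability at or below 30% in both replicate assays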;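 note: 100% = median of untreated cell wells with 0.1% DMSO on each plate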). Conditions: HUVEC proliferation, CellTiter-Glo luminescence, 72 h; at 10 µM; stronger effect = lower value. In outline:
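Material: primary human umbilical vein endothelial cells / Schedule: 72 h exposure, 37 °C, 5% CO2, 30 min RT equilibration / Signal: ATP-based CellTiter-Glo luminescent read / Read-out basis: percent of median DMSO-control luminescence / Control set: 32 DMSO-only cell-control wells (high), 32 MePR drug-control wells (low) per plate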

A short description of assay [5]: H69AR cell proliferation blockers – human, duplicate replicates, primary screen (AID 580;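 active = viability at or under a set limit in both replicates, limit being median viability minus 3 SD, cut at about 48% in these data, passing the limit was not always enough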;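 note: 100% = mean luminescence of untreated wells and 0% = no signal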). To be noted: H69AR lung tumor cells viability, ATP luminescence, 72 h; at 10 µM; stronger effect = lower value.
Assay [6] can be described thus: MRP1 drug-resistance reversers in H69AR cells – cell-based, doxorubicin co-treatment, pilot screen (AID 601;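 active = viability loss from added drug above about 55%, and viability with drug at most 40%, in both replicates, limit read from the data, passing the limit was not always enough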). To be noted: CellTiter-Glo, 72 h, at 10 µM; for differential viability (reversal): stronger effect = higher value.
A short description of assay [7]: yeast transport mutant growth inhibition pilot in 384-well plates, post-Golgi transport modulator project (AID 636; in the data active = inhibition above about 31%). Conditions: absorbance 615 nm, about 18 h, stronger effect = higher value.
Assay [8] can be described thus: growth suppression of yeast trafficking mutant, preliminary HTS, modulators of trafficking downstream of Golgi apparatus project, 1536-format plate, OD 615 nm (AID 637; in the data active = inhibition above about 30%). Conditions: yeast transport mutant growth, absorbance 615 nm, 18 h; stronger effect = higher value.
Setting [9] is: H69AR cells + 2 uM doxorubicin, measured here: viability with 2 uM doxorubicin, stronger effect = lower value.
[10] abbreviates: H69AR cells, compound alone cytotoxicity.

The source made the active and inactive calls.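 Rule for the calls, unless noted: active = Her2 level under about 52% in both replicate screens, with viability over 70% of control (limit read from the data); inconclusive = Her2 under the limit in one screen only, or viability under 70%; inactive = Her2 level above the set limit.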

As usually defined, the viability is a read-out of living cells in per cent, often relative to untreated cells. The term inhibition denotes the drop in the measured response relative to a control, in per cent. As for `Cc1oc2cc(O)ccc2c(=O)c1-c1cnn(-c2ccccc2)c1`, the viability in assay [1] was 93.5%; in assay [3] it was 93.5% (inactive); in assay [4] it was 85% (inactive); in assay [5] it was 96.5% (inactive); in assay [6] (setting [9]), 98%; in assay [6] (setting [10]) it was 96.5%. The Her2 level in assay [2] is 90% (inactive). In assay [6] (H69AR cells + 2 uM doxorubicin), the differential viability (reversal) is -1.5% (inactive). Besides, the inhibition is -5.13% (inactive) in assay [7] and 13.3% (inactive) in assay [8].

For the compound `Cc1ccc(CCNC(=O)C2CCN(S(=O)(=O)c3c(C)nn(C)c3C)CC2)cc1`, the viability in assay [1] was 103%; in assay [3], 103% (inactive); in assay [4], 114% (inactive); in assay [5], 89% (inactive); in assay [6] (setting [9]), 96.1%; in assay [6] (setting [10]) it was 89%. For the same compound, the Her2 level in assay [2] is 115% (inactive). For the same compound, in assay [6] (H69AR cells + 2 uM doxorubicin), the differential viability (reversal) was -7.15% (inactive). Besides, the values for the inhibition in assay [7] and in assay [8] were -1.92% (inactive) and -2% (inactive), respectively.

For `COc1ccc(C(=O)CSc2nnc(C3CCCCC3)n2N)c(OC)c1`, the viability is 91.5% in assay [1]; 91.5% (inactive) in assay [3]; 119% (inactive) in assay [4]; 83.3% (inactive) in assay [5]; 81.3% in assay [6] (setting [9]); 83.3% in assay [6] (setting [10]). Further, the Her2 level in assay [2] was 105% (inactive). Also, the differential viability (reversal) in assay [6] (H69AR cells + 2 uM doxorubicin) was 2% (inactive). The inhibition in assay [7] is -4% (inactive); in assay [8], -6.23% (inactive).

As for `CC(C)(C)OC(=O)N1CC(O)CC1C(=O)OCC(=O)c1ccc(Cl)cc1` (stereo not given), the viability in assay [1] was 95%; in assay [3] it was 95% (inactive); in assay [4], 109% (inactive); in assay [5], 84% (inactive); in assay [6] (setting [9]) it was 90.3%; in assay [6] (setting [10]), 84%. In assay [2], the Her2 level is 91% (inactive). In addition, the differential viability (reversal) in assay [6] (H69AR cells + 2 uM doxorubicin) is -6.24% (inactive). The values for the inhibition in assay [7] and in assay [8] were -5.68% (inactive) and 11.5% (inactive), respectively.

Consider `O=C(CNS(=O)(=O)c1ccc(Br)s1)N1CCN(c2ncccn2)CC1`, for which the viability in assay [1] was 98.5%; in assay [3] it was 98.5% (inactive); in assay [4], 122% (inactive); in assay [5], 94.6% (inactive); in assay [6] (setting [9]) it was 98.7%; in assay [6] (setting [10]) it was 94.6%. For the same compound, in assay [2], the Her2 level is 116% (inactive). In assay [6] (H69AR cells + 2 uM doxorubicin), the differential viability (reversal) was -4.04% (inactive). The inhibition in assay [7] is -4.87% (inactive); in assay [8] it was -1.31% (inactive).

With `O=C(c1ccccc1)c1ccc(N2CCOCC2)c(NC(=O)c2ccco2)c1`, the viability in assay [1] is 82.5%; in assay [3] it was 82.5% (inactive); in assay [4] it was 81.1% (inactive); in assay [5], 87.3% (inactive); in assay [6] (setting [9]), 71.6%; in assay [6] (setting [10]) it was 87.3%. Besides, the Her2 level in assay [2] is 78.5% (inactive). For the same compound, the differential viability (reversal) in assay [6] (H69AR cells + 2 uM doxorubicin) is 15.7% (inactive). The results for the inhibition in assay [7] and in assay [8] were -3.16% (inactive) and 2.86% (inactive), respectively.

Turning to `CCCCN(C)Cc1c(C)[nH]c2c(Cl)cccc2c1=O`, the viability is 84.5% in assay [1]; 84.5% (inactive) in assay [3]; 96% (inactive) in assay [4]; 90.6% (inactive) in assay [5]; 76.9% in assay [6] (setting [9]); 90.6% in assay [6] (setting [10]). In addition, the Her2 level in assay [2] was 87% (inactive). In addition, the differential viability (reversal) in assay [6] (H69AR cells + 2 uM doxorubicin) was 13.7% (inactive). Besides, the inhibition was -4.34% (inactive) in assay [7] and -2.06% (inactive) in assay [8].

Consider `Cc1ccc(-n2ncc3c(=O)[nH]c(SCC(=O)N4CCN(c5ccccc5)CC4)nc32)cc1`, for which the viability was 86% in assay [1]; 86% (inactive) in assay [3]; 92.2% (inactive) in assay [4]; 76.3% (inactive) in assay [5]; 71.5% in assay [6] (setting [9]); 76.3% in assay [6] (setting [10]). In assay [2], the Her2 level was 77% (inactive). Also, in assay [6] (H69AR cells + 2 uM doxorubicin), the differential viability (reversal) is 4.85% (inactive). Besides, the inhibition in assay [7] is -5.79% (inactive); in assay [8] it was -1.17% (inactive).

With `O=C(O)CCC1(C(=O)O)OCCc2ccccc21` (stereo not given), the viability in assay [1] was 112%; in assay [3], 112% (inactive); in assay [4], 107% (inactive); in assay [5] it was 97.5% (inactive); in assay [6] (setting [9]), 90.3%; in assay [6] (setting [10]), 97.5%. In assay [2], the Her2 level was 83% (inactive). In addition, the differential viability (reversal) in assay [6] (H69AR cells + 2 uM doxorubicin) is 7.12% (inactive). Also, the inhibition was -5.54% (inactive) in assay [7] and 2.86% (inactive) in assay [8].

For `Cc1cc(-c2ccc(F)cc2)nc2cc(C(N)=O)nn12`, the viability was 94.5% in assay [1]; 94.5% (inactive) in assay [3]; 84.6% (inactive) in assay [4]; 87.6% (inactive) in assay [5]; 89.6% in assay [6] (setting [9]); 87.6% in assay [6] (setting [10]). Also, the Her2 level in assay [2] is 104% (inactive). The differential viability (reversal) in assay [6] (H69AR cells + 2 uM doxorubicin) is -1.99% (inactive). The inhibition in assay [7] was -2.47% (inactive); in assay [8], 17.3% (inactive).

For the compound `CCOC(=O)c1c(C)n(C)c2ccc(OC)c(NC(=O)CCN3CCSCC3)c12`, the viability in assay [1] was 122%; in assay [3], 122% (inactive); in assay [4] it was 96.7% (inactive); in assay [5], 83.5% (inactive); in assay [6] (setting [9]), 85.1%; in assay [6] (setting [10]), 83.5%. The Her2 level in assay [2] was 91.5% (inactive). The differential viability (reversal) in assay [6] (H69AR cells + 2 uM doxorubicin) was -1.65% (inactive). For the same compound, the inhibition is -2.89% (inactive) in assay [7] and -2.74% (inactive) in assay [8].

Take `N#CC1=C(N)OC(c2ccccc2)=C(C#N)C1c1ccc2c(c1)OCO2` (stereo not given): the viability in assay [1] is 95%; in assay [3], 95% (inactive); in assay [4], 85.5% (inactive); in assay [5], 93.8% (inactive); in assay [6] (setting [9]), 80.6%; in assay [6] (setting [10]) it was 93.8%. Besides, in assay [2], the Her2 level was 108% (inactive). The differential viability (reversal) in assay [6] (H69AR cells + 2 uM doxorubicin) is 13.3% (inactive). Besides, the results for the inhibition in assay [7] and in assay [8] were -0.13% (inactive) and 100% (active), respectively.

Turning to `COc1ccc(C(=O)OCC(=O)NCc2ccco2)cc1OC`, the viability in assay [1] is 110%; in assay [3], 110% (inactive); in assay [4], 102% (inactive); in assay [5], 78.4% (inactive); in assay [6] (setting [9]), 82.1%; in assay [6] (setting [10]) it was 78.4%. Also, the Her2 level in assay [2] is 89.5% (inactive). Besides, in assay [6] (H69AR cells + 2 uM doxorubicin), the differential viability (reversal) is -3.74% (inactive). The inhibition in assay [7] is -1.95% (inactive); in assay [8], -6.23% (inactive).

Consider `CCCOc1ccc(-c2nnn(CC(=O)Nc3cccc(C(=O)OC)c3)n2)cc1`, for which the viability in assay [1] was 100%; in assay [3], 100% (inactive); in assay [4], 64.3% (inactive); in assay [5], 48% (active); in assay [6] (setting [9]), 54%; in assay [6] (setting [10]) it was 48%. Moreover, the Her2 level in assay [2] was 98% (inactive). In addition, in assay [6] (H69AR cells + 2 uM doxorubicin), the differential viability (reversal) was -5.98% (inactive). For the same compound, the inhibition is 1.87% (inactive) in assay [7] and 21.1% (inactive) in assay [8].

As to `COc1ccc(OCCC(=O)NCc2ccccc2)cc1`, the viability in assay [1] is 103%; in assay [3], 103% (inactive); in assay [4], 95.7% (inactive); in assay [5], 103% (inactive); in assay [6] (setting [9]) it was 83.3%; in assay [6] (setting [10]) it was 103%. The Her2 level in assay [2] was 105% (inactive). Further, the differential viability (reversal) in assay [6] (H69AR cells + 2 uM doxorubicin) was 19.8% (inactive). Moreover, the inhibition in assay [7] is -3.2% (inactive); in assay [8], 2.9% (inactive).

With `CCc1ccc2nc(NC(=O)CSCc3c(C)noc3C)sc2c1`, the viability is 88.5% in assay [1]; 88.5% (inactive) in assay [3]; 52.5% (inactive) in assay [4]; 87.2% (inactive) in assay [5]; 97.6% in assay [6] (setting [9]); 87.2% in assay [6] (setting [10]). The Her2 level in assay [2] is 110% (inactive). Besides, the differential viability (reversal) in assay [6] (H69AR cells + 2 uM doxorubicin) was -10.5% (inactive). For the same compound, the inhibition in assay [7] is -0.67% (inactive); in assay [8], -7.54% (inactive).

Values taken from PubChem BioAssay.
